FID counter – fluorescent intercalator displacement, NS3 helicase counter-screen; actives 0.17% (n = 290,000); inhibition, % at 7.9 µM; DNA fluorescent intercalator displacement, fluorescence; in the data active = inhibition above about 37%;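 also: 0% = vehicle and 100% = reference compound; higher means more ethidium bromide displaced from hairpin DNA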
HCV core dimer – HCV core protein dimerization inhibition | inhibition, % at 5 µM | AID 1899 | actives 0.33% (n = 300,000) | TR-FRET GST/Flag-core106 dimerization, 1536-well;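 active = inhibition above the mean of all tested compounds plus 3 SD, set per screening campaign, cut at about 45% in these data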
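assay system = GST-tagged and Flag-tagged HCV core protein residues 1-106 | controls = unlabelled core106 and no-GST-core106 wells | incubation = compound-protein-antibody incubation 4 h at 22.5 °C | probe or stimulus = Eu donor and XL665 acceptor anti-tag antibodies | read-out = % inhibition based on acceptor/donor emission ratio | signal = TR-FRET 671 and 617 nm emission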
HCV NS3 hel inh – HCV NS3 helicase inhibition; NS3 helicase DNA unwinding, Cy5 molecular beacon fluorescence; inhibition, % at 10.9 µM; actives 0.56% (n = 290,000);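 active = inhibition above the mean of all tested compounds plus 3 SD, set per campaign, cut at about 35% in these data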;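 also: 0% = DMSO wells and 100% = thioflavine S control wells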
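System: HCV NS3 helicase fragment; control set: DMSO and thioflavine S; technique: Cy5 fluorescence at 0 and 60 min, beacon hairpin quenching; reagent: beacon DNA duplex substrate plus ATP; replicates: singlicate; schedule: 1 h reaction at 25 °C, ATP-initiated; medium: MOPS buffer pH 6.5 with MgCl2, DTT, Tween20, BSA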
HSP90 inh – inhibitors of HSP90 luciferase refolding in rabbit reticulocyte lysate. luciferase refolding luminescence, 3 h. inhibition, % at 5.6 µM. actives 0.91% (n = 290,000). AID 1789;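 active = inhibition above the screen-wide mean plus 3 SD, computed separately per campaign, cut at about 16% in these data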;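 also: 0% = DMSO wells and 100% = 60 µM geldanamycin wells; inhibitors lower the luminescence because luciferase stays unfolded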
HSF1 activator – increases HSF-1 driven luciferase reporter signal. NIH3T3-HGL HSF-1 luciferase reporter, MG132, 8 h; 100% = twice DMSO control signal. activation, % at 9 µM. actives 1.7% (n = 300,000). AID 504408;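 active = mean replicate activation of at least 50% with a set share of replicates each reaching 50%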;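 also: 0% = median of the neutral control wells and 100% = twice that signal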
HSF1 inhib – HSF1 inhibition; activity change, negative = inhibition, % at 7.5 µM (by protocol); NIH3T3-HGL HSE-luciferase, MG132-induced, luminescence 8 h; stronger effect = lower value; actives 0.77% (n = 300,000); AID 2098;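 active = more than half of replicate wells show activity change below -50%, luminescence cut by over half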;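 also: luciferase reports HSF-1 transcriptional activity via heat shock element; 0% = median of DMSO wells and -100% = zero luminescence signal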
Starred values were filed as active, the others as inactive; . = not tested or not shown; ! = not active in a repeat. This is a sample that favours compounds with a hit; in the whole collection about 3.9% have one here.

SMILES	FID counter	HCV core dimer	HCV NS3 hel inh	HSP90 inh	HSF1 activator	HSF1 inhib
CCCCn1c(N)c(N(CC)C(=O)c2cccc(S(=O)(=O)N3CCN(C)CC3)c2)c(=O)[nH]c1=O	.	-1	.	.	7	-1
Nc1ccc(C(=O)OCC(=O)Nc2cc([N+](=O)[O-])ccc2F)cc1	5	-2	-6	-1	.	.
C/C(N)=C(/C#N)C(=O)CSc1nnc(-c2ccccc2Br)o1	-5	3	0	-1	115*	70
Cn1c(=O)[nH]c(=O)c2c1nc(NCCN)n2CCOc1ccccc1	12	-1	5	0	2	-6
COc1cc(NC(=O)c2cccc([N+](=O)[O-])c2)ccc1NC(=O)c1ccco1	4	4	9	3	-7	-6
COc1ccc(CCNC(=O)C2CCN(S(=O)(=O)N3CCOCC3)CC2)cc1OC	-5	0	7	0	-2	-7
CC(C)Nc1nc(Cl)nc(N(C#N)CN2C(=O)c3ccccc3S2(=O)=O)n1	-8	-2	-3	0	118*	83
COc1ccc(/C=N/NC(=O)CN(C)S(=O)(=O)c2ccc(NC(C)=O)cc2)cc1	-10	-3	2	-5	-67	-60*
BrC(/C=C\c1ccccc1)=N/Nc1nc(N2CCOCC2)nc(N2CCOCC2)n1	-29	0	-16	0	176*	104
CCCC(C(=O)Nc1nccs1)c1ccccc1 (centres undefined)	2	-2	-4	-2	-5	-2
CCN(Cc1ccccc1)c1ccc(/C=N/NS(=O)(=O)c2cccc([N+](=O)[O-])c2)cc1	-5	18	1	-1	30	13
COc1ccc(NC(=O)CSc2nnc(-c3ccco3)c(-c3ccco3)n2)cc1OC	-24	26	30	1	12	-8
Cn1c(CNC(=O)Cc2ccc3c(c2)OCO3)nnc1SCc1ccccc1	-12	-2	0	-2	-10	-2
CCOC(=O)c1csc(NC(=O)CN2CCOCC2)n1	-4	8	-1	-2	9	1
C#CCOCCOCCOCCNc1nc(N2CCN(C(=O)C(Cc3ccc(O)cc3)n3cc(C(N)C(C)CC)nn3)CC2)nc(N2CCN(C(=O)C(Cc3ccc(O)cc3)n3cc(C(N)C(C)CC)nn3)CC2)n1 (centres undefined)	40*	-6	-77	-2	1	-5
COc1ccccc1N/C(N)=N/c1nc(C(F)(F)F)cc(=O)[nH]1	-2	-6	-5	-2	0	-1
CCOC(=O)C1=C(CSc2nc3c(cc2C#N)CN(C)CC3)OC(N)=C(C#N)C1c1ccccc1 (centres undefined)	-2	52*	-51	5	5	8
Oc1ccc(-c2csc(Nc3ncccn3)n2)cc1O	1	.	12	-3	89*	75
Cc1ccc2c(CC(=O)N3CCc4ccccc43)coc2c1	-11	30	-4	0	77*	76
CCC(=O)c1cn(CC(=O)Nc2ccc(C)cc2C)c2ccccc12	-12	-6	-14	-3	6	-4
O=C1C=C(c2ccccc2)CC(/C=C/c2ccccc2)C1 (centres undefined)	-7	14	9	-3	98*	70
Cc1ccc(N2C(=O)[C@@H]3C(C(=O)C(c4ccccc4)c4ccccc4)=NN[C@@H]3C2=O)cc1	-43	15	21	3	53*	17
Cc1cc(NCc2ccccn2)n2ncc(-c3ccc(Cl)cc3)c2n1	-4	-1	2	2	53*	28
CCCCN(C)CCCNC(=O)c1cn(CC)c2ccc(S(=O)(=O)N3CCc4ccccc4C3)cc2c1=O	20	-2	-35	3	13	-4
Cn1ccnc1SCc1nc2c(cnn2-c2ccccc2)c(=O)[nH]1	-1	2	10	3	0	8
SMILES	FID counter	HCV core dimer	HCV NS3 hel inh	HSP90 inh	HSF1 activator	HSF1 inhib
Cc1n[nH]c(C)c1CCOc1ccc(C(C)C)cc1	-24	-15	10	-4	100*	47
COc1ccc(/C=N/N=C2/SCC(=O)N2Cc2ccccc2)cc1	-9	2	17	1	66*	35
CC1=NN(C(N)=S)C(C)(C)C1	3	-3	3	3	-66	-55*
CCOC(=O)COc1ccc(S(=O)(=O)Nc2ccc3c(c2)OCO3)cc1	48*	12	0	-1	4	-2
CN(C)c1ccc(CNC(=O)c2ccc(CNc3c(N4CCCCC4)c(=O)c3=O)cc2)cc1	-9	-2	0	-2	61*	30
O=C(COc1ccc2ccccc2c1)NNC(=O)C(=O)Nc1ccccc1	-12	8	19	0	5	-4
Cc1cc(C(=O)COC(=O)C2=COCCO2)c(C)n1-c1ccc2c(c1)OCO2	-25	23	-9	-7	5	0
Cc1c(C(=O)N2CCOCC2)cc(C(C)(C)C)n1-c1ccccc1	-24	-7	1	4	16	11
COc1ccc2nc(NC(=O)c3ccccc3[N+](=O)[O-])sc2c1	11	0	5	3	34	24
Cc1ccc2cc(/C=N/NC(=O)c3ccc(F)cc3)c(Cl)nc2c1	-5	-2	14	5	0	-4
CCOc1ccc(C2C(C#N)=C(N)N(c3sc4c(c3C#N)CCCC4)C3=C2C(=O)CCC3)cc1 (centres undefined)	-6	55*	2	-1	-4	9
O=C(NC(=S)N1CCN(c2ccc(O)cc2)CC1)c1cccs1	-9	1	6	6	0	-2
CCc1ccc(NC(=O)c2cnn(-c3ccccc3)c2C)cc1	-9	-6	3	3	57*	23
Cc1oc(-c2ccccc2)cc1C(=O)Nc1ccccc1	-7	5	-4	4	-14	0
C=CCn1c(SCC(=O)Nc2sc3c(c2C#N)CCC3)nnc1C1COc2ccccc2O1 (centres undefined)	-27	47*	9	2	0	-1
CC(C)OC(=O)/C(=C/c1cccnc1)NC(=O)c1ccccc1	0	-12	-2	-2	9	-8
CCOC(=O)CSC1=C(C#N)C(c2ccccc2OC)CC(=O)N1 (centres undefined)	-7	2	2	3	33	5
Cc1ccc(-c2nc3ncccc3o2)cc1NC(=O)c1ccco1	-8	-4	3	1	3	-3
NC(=O)c1cc(Cc2ccccc2)sc1NC(=O)c1ccco1	1	2	-10	-4	134*	94
COc1ccc(C(C#N)N2CCC(c3ccccc3)=N2)cc1 (centres undefined)	1	14	0	-5	12	2
Cc1c(=O)n(OCc2ccccc2F)c2ccccc2[n+]1[O-]	-2	0	-1	-1	-4	-8
Cc1cc(C(C)(C)C)oc1C(=O)N(CC(=O)NC1CCCC1)Cc1ccccc1Cl	-12	10	-5	2	1	3
CC1CC(=O)N(c2ccc(NCCc3ccccc3)c([N+](=O)[O-])c2)C1=O (centres undefined)	2	-1	-9	-2	23	20
Oc1ccccc1/C=N/NC(=S)NC1CC2CC1C1C=CCC21 (centres undefined)	-20	2	21	1	18	10
COc1cc(/C=N/NC(=S)NC2CC3C=CC2C3)cc(OC)c1OC (centres undefined)	-24	7	-4	0	164*	123

Screens: PubChem BioAssay, several laboratories
